Experimental data published in ChEMBL document CHEMBL1781975, “Synthesis, crystal structure and antimicrobial activity of deoxybenzoin derivatives from genistein” (2008).
Converted amounts (≈) assume the structure as drawn. The source made the active and inactive calls. The calls are words filed in the database; no cut-off is given here.

How the values were obtained:
Escherichia coli = experiment: Antibacterial activity against Escherichia coli after 24 hrs by MTT assay; type: functional
Method in brief: (§1)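 Broth microdilution MIC in Mueller-Hinton medium, compounds from a 50 mg/ml DMSO stock serially diluted in the wells. Inoculum approx. 10⁵ cfu/ml, incubated 37 °C for 24 h. MIC read visually. PBS (pH 7.4) with 2 mg/ml MTT then added, 12 h further incubation at room temperature, OD at 550 nm.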

Bacillus subtilis = experiment: Antibacterial activity against Bacillus subtilis after 24 hrs by MTT assay; type: functional; method in brief: as §1
Pseudomonas fluorescens = experiment: Antibacterial activity against Pseudomonas fluorescens after 24 hrs by MTT assay; type: functional; method in brief: as §1
Staphylococcus aureus = experiment: Antibacterial activity against Staphylococcus aureus after 24 hrs by MTT assay; type: functional; method in brief: as §1
Candida albicans = experiment: Antifungal activity against Candida albicans after 48 hrs by MTT assay; type: functional, organism-based
Method in brief: (§2)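 Fungi tested by microdilution in RPMI-1640 buffered with 0.165 mol/L MOPS to pH 7.0. Compounds from a 50 mg/ml DMSO stock serially diluted. Inoculum approx. 10⁵ cfu/ml, 37 °C for 48 h. MIC scored visually, then MTT (2 mg/ml in PBS) added, 12 h at room temperature, absorbance 550 nm.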

Aspergillus niger = experiment: Antifungal activity against Aspergillus niger after 48 hrs by MTT assay; type: functional, organism-based; method in brief: as §2
Trichophyton rubrum = experiment: Antifungal activity against Trichophyton rubrum after 48 hrs by MTT assay; type: functional, organism-based; method in brief: as §2

| SMILES | MIC (Escherichia coli) [µg/mL] | MIC (Bacillus subtilis) [µg/mL] | MIC (Pseudomonas fluorescens) [µg/mL] | MIC (Staphylococcus aureus) [µg/mL] | MIC (Candida albicans) | MIC (Aspergillus niger) | MIC (Trichophyton rubrum) |
| --- | --- | --- | --- | --- | --- | --- | --- |
| CC(=O)N1CCN(c2ccc(OCC3COC(Cn4ccnc4)(c4ccc(Cl)cc4Cl)O3)cc2)CC1 (stereo not given) [KETOCONAZOLE] | > 50 | > 50 | > 50 | > 50 |  |  |  |
| NC[C@H]1O[C@H](O[C@H]2[C@H](O)[C@@H](O[C@H]3O[C@H](CO)[C@@H](O)[C@H](N)[C@H]3O)[C@H](N)C[C@@H]2N)[C@H](O)[C@@H](O)[C@@H]1O [KANAMYCIN] | 0.45 (≈ 0.929 µM) | 1 (≈ 2.06 µM) | 3.9 (≈ 8.05 µM) | 1 (≈ 2.06 µM) |  |  |  |
| O=C(O)COc1ccc(CC(=O)c2c(O)cc(OCC(=O)O)cc2OCC(=O)O)cc1 | 48.5 (≈ 112 µM) | 45.5 (≈ 105 µM) | > 50 | > 50 | inactive | inactive | inactive |
| O=C(Cc1ccc(OCCCBr)cc1)c1c(OCCCBr)cc(OCCCBr)c(Cc2c(OCCCBr)cc(OCCCBr)c(C(=O)Cc3ccc(OCCCBr)cc3)c2O)c1O | 17.5 (≈ 13.9 µM) | 6.25 (≈ 4.97 µM) | > 50 | > 50 | inactive | inactive | inactive |
| CC1(C)S[C@@H]2[C@H](NC(=O)Cc3ccccc3)C(=O)N2[C@H]1C(=O)O [PENICILLIN G] | > 50 | 7.8 (≈ 23.3 µM) | > 50 | 2 (≈ 5.98 µM) |  |  |  |
| O=C(Cc1ccc(OCCBr)cc1)c1c(O)cc(OCCBr)cc1OCCBr | 36.5 (≈ 62.8 µM) | 30.5 (≈ 52.5 µM) | > 50 | > 50 | inactive | inactive | inactive |

Other lines, results leading:

| MIC (Escherichia coli) [µg/mL] | MIC (Bacillus subtilis) [µg/mL] | MIC (Pseudomonas fluorescens) [µg/mL] | MIC (Staphylococcus aureus) [µg/mL] | MIC (Candida albicans) | MIC (Aspergillus niger) | MIC (Trichophyton rubrum) | SMILES |
| --- | --- | --- | --- | --- | --- | --- | --- |
| 25 (≈ 40.1 µM) | 25 (≈ 40.1 µM) | > 50 | > 50 | inactive | inactive | inactive | O=C(Cc1ccc(OCCCBr)cc1)c1c(O)cc(OCCCBr)cc1OCCCBr |
| 42.5 (≈ 163 µM) | 40.5 (≈ 156 µM) | > 50 | > 50 | inactive | inactive | inactive | O=C(Cc1ccc(O)cc1)c1c(O)cc(O)cc1O |
| > 50 | > 50 | > 50 | > 50 | inactive | inactive | inactive | O=c1c(-c2ccc(O)cc2)coc2cc(O)cc(O)c12 [GENISTEIN] |
| 38.5 (≈ 62.4 µM) | 31.5 (≈ 51.1 µM) | > 50 | > 50 | inactive | inactive | inactive | COc1ccc(CC(=O)c2c(OC)cc(OC)c(Cc3c(OC)cc(OC)c(C(=O)Cc4ccc(OC)cc4)c3O)c2O)cc1 |
| 25 (≈ 28.4 µM) | 12.5 (≈ 14.2 µM) | > 50 | > 50 | inactive | inactive | inactive | O=C(O)COc1ccc(CC(=O)c2c(OCC(=O)O)cc(OCC(=O)O)c(Cc3c(OCC(=O)O)cc(OCC(=O)O)c(C(=O)Cc4ccc(OCC(=O)O)cc4)c3O)c2O)cc1 |
| > 50 | > 50 | > 50 | > 50 | inactive | inactive | inactive | COc1ccc(CC(=O)c2c(O)cc(OC)cc2OC)cc1 |
